The target in assay [1] is Coagulation factor X (Homo sapiens, UniProt P00742). Briefly: In vitro inhibitory activity against human Coagulation factor X.
Assay [2] is filed under the species Homo sapiens. Nature of the assay: Anti-coagulant activity in human plasma were evaluated with the plasma clotting time doubling concentration. The format is functional, cell-free.
Assay [3] deals with Prothrombin (Homo sapiens, UniProt P00734). Nature of the assay: In vitro inhibitory activity against human thrombin.
Assay [4] relates to Rattus norvegicus. Briefly: Ex vivo anti-fXa activity at 1 hr after oral administration of 30 mg/kg to rats perorally. The class given is functional. Summed up:
(§1)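 Male Wistar rats, fasted overnight, dosed by stomach tube with compound in 0.5% (w/v) methylcellulose; controls got vehicle alone. Blood drawn into trisodium citrate under halothane anaesthesia at set times, and platelet-poor plasma prepared.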

Assay [5] relates to Rattus norvegicus. Nature of the assay: Ex vivo anti-fXa activity at 3 hr after oral administration of 30 mg/kg to rats perorally. The class given is functional. A digest of the protocol:
as §1

Assay [6] deals with Rattus norvegicus. Nature of the assay: Ex vivo anti-fXa activity at 6 hr after oral administration of 30 mg/kg to rats perorally. The class given is functional. Summed up: as §1
The test system of assay [7] is Rattus norvegicus. Briefly: Ex vivo anti-coagulant activity at 1 hr after oral administration of 30 mg/kg to rats perorally. The format is functional.
Assay [8] relates to Rattus norvegicus. Nature of the assay: Ex vivo anti-coagulant activity at 3 hr after oral administration of 30 mg/kg to rats perorally. The class given is functional.
Assay [9] concerns Rattus norvegicus. Briefly: Ex vivo anti-coagulant activity at 6 hr after oral administration of 30 mg/kg to rats perorally. The format is functional.

These results are taken from ChEMBL document CHEMBL1146768, “Orally active factor Xa inhibitors: 4,5,6,7-tetrahydrothiazolo[5,4-c]pyridine derivatives” (Bioorg Med Chem Lett, 2004).

Chain of Coagulation factor X (P00742 41-179 limits assumed): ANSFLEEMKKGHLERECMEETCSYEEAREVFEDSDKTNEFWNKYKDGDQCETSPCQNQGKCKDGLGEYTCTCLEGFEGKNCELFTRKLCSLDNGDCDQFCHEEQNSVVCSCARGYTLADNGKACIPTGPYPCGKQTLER
Chain of Coagulation factor X (P00742 235-488 limits assumed): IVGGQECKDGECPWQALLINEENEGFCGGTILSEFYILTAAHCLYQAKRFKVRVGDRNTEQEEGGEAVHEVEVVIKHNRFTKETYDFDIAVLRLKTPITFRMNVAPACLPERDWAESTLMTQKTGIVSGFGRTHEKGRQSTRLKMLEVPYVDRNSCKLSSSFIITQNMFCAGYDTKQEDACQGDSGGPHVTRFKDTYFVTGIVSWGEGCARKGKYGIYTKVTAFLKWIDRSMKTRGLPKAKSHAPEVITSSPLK

A word on the IC50: it is the concentration that gives 50% inhibition. High values mean weaker potency, low ones greater potency. Take `C[N+]1(C)CCc2nc(C(=O)N3CCN(S(=O)(=O)c4ccc5cc(Cl)ccc5c4)CC3)sc2C1`: the IC50 was found to be 7.8 nM in [1] and 3200 nM in assay [3]. In assay [2], the Concentration was determined as 0.8 µM.
`O=C(c1nc2c(s1)CNCC2)N1CCN(S(=O)(=O)c2ccc3cc(Cl)ccc3c2)CC1`: the IC50 in [1] came out at 60 nM; in assay [3] it was 2900 nM. The Concentration in assay [2] is 11.2 µM.
Turning to `CC(C)NC(=O)C1CN(S(=O)(=O)c2ccc3cc(Cl)ccc3c2)CCN1C(=O)c1nc2c(s1)CN(C)CC2` (stereo not given), the IC50 is 45 nM in [1] and 820 nM in assay [3]. Also, the Concentration in [2] was found to be 8.8 µM.
`CNC(=O)C1CN(S(=O)(=O)c2ccc3cc(Cl)ccc3c2)CCN1C(=O)c1nc2c(s1)CN(C)CC2` (stereo not given): the IC50 in assay [1] was found to be 27 nM; in assay [3], 1350 nM. Besides, the Concentration in assay [2] was 3 µM. Further, the Anti-fXa activity in assay [4] amounted to 89.5%; in assay [5], 73.7%; in [6] it was 23.5%. For the same compound, the Prolongation effect came to 1.35 in [7], 1.14 in assay [8] and 1.04 in assay [9].
Take `CN1CCc2nc(C(=O)N3CCN(S(=O)(=O)c4ccc5cc(Cl)ccc5c4)CC3C(=O)NCc3ccccc3)sc2C1` (stereo not given): the IC50 in assay [1] was found to be 640 nM; in [3] it was 1300 nM.
In the case of `CN1CCc2nc(C(=O)N3CCN(S(=O)(=O)c4ccc5cc(Cl)ccc5c4)CC3C(=O)NCC(N)=O)sc2C1` (stereo not given), the results for the IC50 in assay [1] and in [3] were 23 nM and 880 nM, respectively. The compound further had a Concentration in assay [2] of 3.8 µM.
For the compound `CN1CCc2nc(C(=O)N3CCN(S(=O)(=O)c4ccc5cc(Cl)ccc5c4)CC3C(=O)N(C)C)sc2C1` (stereo not given), the IC50 turned out to be 130 nM in assay [1] and 6000 nM in assay [3]. This compound showed a Concentration in [2] of 7 µM.
Turning to `CN1CCc2nc(C(=O)N3CCN(S(=O)(=O)c4ccc5cc(Cl)ccc5c4)CC3C(=O)NCC(=O)N3CCOCC3)sc2C1` (stereo not given), the IC50 in assay [1] was found to be 25 nM; in assay [3], 1000 nM. In assay [2], this compound came in with a Concentration of 2.1 µM.
`CN1CCc2nc(C(=O)N3CCN(S(=O)(=O)c4ccc5cc(Cl)ccc5c4)CC3C(N)=O)sc2C1` (stereo not given) gave a Concentration in [2] of 4.4 µM. The Anti-fXa activity is recorded as 67.4% in assay [4], 55.8% in assay [5] and 24.7% in [6]. For the same compound, the Prolongation effect in assay [7] was 1.13; in assay [8], 1.09; in assay [9], 1.05. The IC50 in [3] was 1000 nM.
Regarding `CN1CCc2nc(C(=O)N3CCN(S(=O)(=O)c4ccc5cc(Cl)ccc5c4)CC3)sc2C1`, the IC50 was 22 nM in [1] and 560 nM in [3]. For the same compound, the Concentration in assay [2] is 6 µM.
